Data published in ChEMBL document CHEMBL4138165, “Design, synthesis and biological evaluation of new β-carboline-bisindole compounds as DNA binding, photocleavage agents and topoisomerase I inhibitors” (Eur J Med Chem, 2018).
Calls of active or inactive are those of the source. No cut-off for these calls is given here.

Assays:
DU-145 [1] = test: Cell cycle arrest in human DU145 cells assessed as accumulation at sub-G1 phase at 1 uM after 48 hrs by FACS analysis (reference value: 7.71%); type: functional
DU-145 [2] = test: Cell cycle arrest in human DU145 cells assessed as accumulation at sub-G1 phase at 2 uM after 48 hrs by FACS analysis (reference value: 7.71%); type: functional
DU-145 [3] = test: Cell cycle arrest in human DU145 cells assessed as accumulation at G0/G1 phase at 1 uM after 48 hrs by FACS analysis (reference value: 53.60%); type: functional
A549 = test: Antiproliferative activity against human A549 cells after 48 hrs by MTT assay; type: functional, cell-based; settings: A549, 48 h
DU-145 [4] = test: Antiproliferative activity against human DU145 cells after 48 hrs by MTT assay; type: functional, cell-based; settings: DU-145, 48 h
HeLa = test: Antiproliferative activity against human HeLa cells after 48 hrs by MTT assay; type: functional, cell-based
MCF7 = test: Antiproliferative activity against human MCF7 cells after 48 hrs by MTT assay; type: functional, cell-based; settings: MCF7, 48 h
NIH3T3 = test: Antiproliferative activity against mouse NIH/3T3 cells after 48 hrs by MTT assay; type: functional, cell-based; settings: NIH3T3, 48 h
[5] = biological target: T1, Topoisomerase I (Bos taurus) (UniProt Q2HPH0); test: Inhibition of calf thymus DNA topoisomerase 1 at 20 uM using pBR322 DNA as substrate after 30 mins by agarose gel electrophoresis method
T1 sequence (whole entry): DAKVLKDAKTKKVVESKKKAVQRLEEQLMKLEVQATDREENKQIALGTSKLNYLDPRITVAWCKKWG

DNA [6] = test: Induction of Escherichia coli pBR322 DNA cleavage at 20 uM incubated in dark condition by agarose gel electrophoresis; type: nucleic-acid assay
Procedure, shortened: (§1)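 pBR322 plasmid DNA was incubated with 20 µM ligand, either in the dark or under UV-light irradiation for 1 h. Products were separated by gel electrophoresis. Irradiated DNA solution alone served as the control.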

DNA [7] = test: Induction of Escherichia coli pBR322 DNA cleavage at 20 uM incubated in presence of UV-light for 1 hr by agarose gel electrophoresis; type: nucleic-acid assay; procedure, shortened: as §1
DU-145 [8] = test: Cell cycle arrest in human DU145 cells assessed as accumulation at G0/G1 phase at 2 uM after 48 hrs by FACS analysis (reference value: 53.60%); type: functional
DU-145 [9] = test: Cell cycle arrest in human DU145 cells assessed as accumulation at S phase at 1 uM after 48 hrs by FACS analysis (reference value: 16.22%); type: functional
DU-145 [10] = test: Cell cycle arrest in human DU145 cells assessed as accumulation at S phase at 2 uM after 48 hrs by FACS analysis (reference value: 16.22%); type: functional
DU-145 [11] = test: Cell cycle arrest in human DU145 cells assessed as accumulation at G2/M phase at 1 uM after 48 hrs by FACS analysis (reference value: 21.07%); type: functional
DU-145 [12] = test: Cell cycle arrest in human DU145 cells assessed as accumulation at G2/M phase at 2 uM after 48 hrs by FACS analysis (reference value: 21.07%); type: functional
DU-145 [13] = test: Induction of apoptosis in human DU145 cells assessed as necrotic cells at 1 uM after 48 hrs by annexin-V/FITC/propidium iodide staining-based FACS analysis (reference value: 0.49%); type: functional
DU-145 [14] = test: Induction of apoptosis in human DU145 cells assessed as necrotic cells at 2 uM after 48 hrs by annexin-V/FITC/propidium iodide staining-based FACS analysis (reference value: 0.49%); type: functional
DU-145 [15] = test: Induction of apoptosis in human DU145 cells assessed as late apoptotic cells at 1 uM after 48 hrs by annexin-V/FITC/propidium iodide staining-based FACS analysis (reference value: 4.46%); type: functional
DU-145 [16] = test: Induction of apoptosis in human DU145 cells assessed as late apoptotic cells at 2 uM after 48 hrs by annexin-V/FITC/propidium iodide staining-based FACS analysis (reference value: 4.46%); type: functional
DU-145 [17] = test: Induction of apoptosis in human DU145 cells assessed as viable cells at 1 uM after 48 hrs by annexin-V/FITC/propidium iodide staining-based FACS analysis (reference value: 91.44%); type: functional; settings: DU-145, 48 h, read-out: Activity
DU-145 [18] = test: Induction of apoptosis in human DU145 cells assessed as viable cells at 2 uM after 48 hrs by annexin-V/FITC/propidium iodide staining-based FACS analysis (reference value: 91.44%); type: functional; settings: DU-145, 48 h, read-out: Activity
DU-145 [19] = test: Induction of apoptosis in human DU145 cells assessed as early apoptotic cells at 1 uM after 48 hrs by annexin-V/FITC/propidium iodide staining-based FACS analysis (reference value: 3.61%); type: functional
DU-145 [20] = test: Induction of apoptosis in human DU145 cells assessed as early apoptotic cells at 2 uM after 48 hrs by annexin-V/FITC/propidium iodide staining-based FACS analysis (reference value: 3.61%); type: functional
Calf thymus DNA [21] = test: Binding affinity to calf thymus double stranded DNA assessed as hypochromicity at 10 uM by […] method; type: nucleic-acid assay; settings: Bos taurus
Calf thymus DNA [22] = test: Binding affinity to calf thymus double stranded DNA at 20 uM by CD spectroscopic method; type: nucleic-acid assay; settings: Bos taurus
Calf thymus DNA [23] = test: Binding affinity to calf thymus double stranded DNA at 25 uM by UV-vis spectroscopic method; type: nucleic-acid assay; settings: Bos taurus
Calf thymus DNA [24] = test: Binding affinity to calf thymus double stranded DNA at 10 uM by spectrofluorimetric method; type: nucleic-acid assay; settings: Bos taurus
Calf thymus DNA [25] = test: Binding affinity to calf thymus double stranded DNA at 15 uM by ostwald viscometer; type: nucleic-acid assay; settings: Bos taurus

IC50 (A549) [nM]	IC50 (DU-145 [4]) [nM]	IC50 (HeLa) [nM]	IC50 (MCF7) [nM]	inhibition [5]	Activity (DNA [6])	Activity (DNA [7])	Compound	Activity (DU-145 [1]) [%]	Activity (DU-145 [2]) [%]	Activity (DU-145 [3]) [%]	IC50 (NIH3T3) [nM]	Activity (DU-145 [8]) [%]	Activity (DU-145 [9]) [%]	Activity (DU-145 [10]) [%]	Activity (DU-145 [11]) [%]	Activity (DU-145 [12]) [%]	Activity (DU-145 [13]) [%]	Activity (DU-145 [14]) [%]	Activity (DU-145 [15]) [%]	Activity (DU-145 [16]) [%]	further results
2510	1860	2540	5850	Active	Not Active	Active	Cc1ccc(-c2nc(C(c3c[nH]c4ccc(Br)cc34)c3c[nH]c4ccc(Br)cc34)cc3c2[nH]c2ccccc23)cc1	5.57	6.05	54.58	125000	15.92	16.37	19.52	22.04	57.12	0.12	0.47	6.43	3.12	viability at 1 µM (DU-145 [17]): 87%; viability at 2 µM (DU-145 [18]): 63.6%; Activity (DU-145 [19]): 6.43%; Activity (DU-145 [20]): 32.76%; Activity (Calf thymus DNA [21]): 10 to 12%; Activity (Calf thymus DNA [22]): Active; Activity (Calf thymus DNA [23]): Active; Activity (Calf thymus DNA [24]): Active; Activity (Calf thymus DNA [25]): Active
2040	1800	3250	8500	Active	Not Active	Active	Fc1ccc(-c2nc(C(c3c[nH]c4ccccc34)c3c[nH]c4ccccc34)cc3c2[nH]c2ccccc23)cc1	6.91	4.93	15.15	140000	13.58	19.16	17.41	57.46	62.86	0.23	1.14	6.55	5.06	viability at 1 µM (DU-145 [17]): 84.7%; viability at 2 µM (DU-145 [18]): 55.5%; Activity (DU-145 [19]): 8.49%; Activity (DU-145 [20]): 38.28%; Activity (Calf thymus DNA [21]): 10 to 12%; Activity (Calf thymus DNA [22]): Active; Activity (Calf thymus DNA [23]): Active; Activity (Calf thymus DNA [24]): Active; Activity (Calf thymus DNA [25]): Active
